Laboratory results: ChEMBL document CHEMBL4706572, “Benzyl and benzoyl benzoic acid inhibitors of bacterial RNA polymerase-sigma factor interaction” (Eur J Med Chem, 2020)
In brackets after ≈: the same amount, converted by molar mass. Activity calls are given as the source filed them. The rule behind the calls is not given here.

Key:
Staphylococcus aureus [1] = assay: Antibacterial activity against Staphylococcus aureus ATCC 29213 after 20 hrs by CLSI based-broth microdilution method; format: functional
Procedure, shortened: (§1)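 Broth microdilution in cation-adjusted Mueller-Hinton broth. Two-fold serial dilutions from 256 μg/mL down to 0.5 μg/mL. Inoculum approx. 5 × 10^5 CFU/mL. Incubated 20 h at 37 °C. MIC taken as the lowest concentration with no observable growth.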

Streptococcus pneumoniae = assay: Antibacterial activity against Streptococcus pneumoniae ATCC 49619 after 20 hrs by CLSI based-broth microdilution method; format: functional
Procedure, shortened: (§2)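 Streptococci tested in Brain Heart Infusion broth. Two-fold dilutions from 256 to 0.5 μg/mL, inoculum approx. 5 × 10^5 CFU/mL. Incubated 20 h at 37 °C. MIC is the lowest concentration without visible growth.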

Staphylococcus aureus [2] = assay: Antibacterial activity against Staphylococcus aureus ATCC 25923 after 20 hrs by CLSI based-broth microdilution method; format: functional; procedure, shortened: as §1
Staphylococcus aureus [3] = assay: Inhibition of RNA polymerase in Staphylococcus aureus ATCC 29213 assessed as reduction in total protein level at 1/4 to 1/8 times MIC by fluorimetric method
Staphylococcus aureus [4] = assay: Inhibition of RNA polymerase in Staphylococcus aureus ATCC 29213 assessed as total DNA level at 1/4 to 1/8 times MIC by fluorimetric method
Procedure, shortened: (§3)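 S. aureus ATCC 29213 master culture started at OD600 0.1 at 37 °C with shaking at 175 rpm. At OD600 0.2 it was split and given compound or control at ¼ and ⅛ MIC, plus a drug-free culture. Cells harvested when the control reached OD600 0.6, with volumes normalized to OD600 0.6 equivalent. DNA and RNA measured by Qubit fluorometry, protein by BCA; triplicate.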

Staphylococcus aureus [5] = assay: Inhibition of RNA polymerase in Staphylococcus aureus ATCC 29213 assessed as reduction in total RNA level at 1/4 to 1/8 times MIC by fluorimetric method; procedure, shortened: as §3
Enterococcus faecalis = assay: Antibacterial activity against Enterococcus faecalis ATCC 19433 after 20 hrs by CLSI based-broth microdilution method; format: functional
Procedure, shortened: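 Broth microdilution MIC. Two-fold serial dilutions from 256 μg/mL down to 0.5 μg/mL. Inoculum approx. 5 × 10^5 CFU/mL. Read after 20 h at 37 °C. MIC is the lowest concentration with no observable growth.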

Clostridioides difficile [6] = assay: Antibacterial activity against Clostridium difficile ribotype 002 assessed as reduction in bacterial toxin B production at sub-inhibitory concentration incubated for 48 hrs under anaerobic condition by ELISA; format: functional, organism-based
Procedure, shortened: (§4)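 Incubated anaerobically at 37 °C for 48 h. Supernatants cleared at 10,000 × g for 2 min. TcdA and TcdB quantified by commercial ELISA, normalized to drug-free control. Duplicate, with technical and biological repeats.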

Clostridioides difficile [7] = assay: Antibacterial activity against Clostridium difficile ATCC 9689 assessed as reduction in bacterial toxin A production at sub-inhibitory concentration incubated for 48 hrs under anaerobic condition by ELISA; format: functional, organism-based; conditions: ATCC 9689 = DSM 1296; procedure, shortened: as §4
Clostridioides difficile [8] = assay: Antibacterial activity against Clostridium difficile ATCC 9689 after measured 48 hrs under anaerobic condition by CLSI based-broth microdilution method; format: functional; conditions: ATCC 9689 = DSM 1296
Procedure, shortened: (§5)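 Compounds dissolved in DMSO. Media pre-reduced 3 h in an anaerobic chamber. Colonies from overnight anaerobic GAM agar grown to early log phase in BHI plus 0.5% w/v yeast extract and 0.05% L-cysteine. Adjusted to 0.5 McFarland, diluted 100 μL into 15 mL. Mixed 1:1 with serially diluted agents. Incubated anaerobically at 37 °C, growth read at 48 h, triplicate.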

[9] = tested on: Staphylococcus epidermidis; assay: Antibacterial activity against Staphylococcus epidermidis ATCC 12228 after 20 hrs by CLSI based-broth microdilution method; format: functional; procedure, shortened: as §1
Clostridioides difficile [10] = assay: Antibacterial activity against Clostridium difficile ribotype 002 assessed as reduction in bacterial toxin A production at sub-inhibitory concentration incubated for 48 hrs under anaerobic condition by ELISA; format: functional, organism-based; procedure, shortened: as §4
[11] = Antibacterial activity against Staphylococcus saprophyticus ATCC 15305 after 20 hrs by CLSI based-broth microdilution method; format: functional, Staphylococcus saprophyticus subsp. saprophyticus; procedure, shortened: as §1
Clostridioides difficile [12] = assay: Antibacterial activity against Clostridium difficile ribotype 002 measured after 48 hrs under anaerobic condition by CLSI based-broth microdilution method; format: functional; procedure, shortened: as §5
Clostridioides difficile [13] = assay: Antibacterial activity against Clostridium difficile ATCC 9689 assessed as reduction in bacterial toxin B production at sub-inhibitory concentration incubated for 48 hrs under anaerobic condition by ELISA; format: functional, organism-based; conditions: ATCC 9689 = DSM 1296; procedure, shortened: as §4
Clostridioides difficile [14] = assay: Antibacterial activity against Clostridium difficile ribotype 027 assessed as reduction in bacterial toxin A production at sub-inhibitory concentration incubated for 48 hrs under anaerobic condition by ELISA; format: functional, organism-based; procedure, shortened: as §4
Clostridioides difficile [15] = assay: Antibacterial activity against Clostridium difficile ribotype 027 measured after 48 hrs under anaerobic condition by CLSI based-broth microdilution method; format: functional; procedure, shortened: as §5
Clostridioides difficile [16] = assay: Antibacterial activity against Clostridium difficile ribotype 027 assessed as reduction in bacterial toxin B production at sub-inhibitory concentration incubated for 48 hrs under anaerobic condition by ELISA; format: functional, organism-based; procedure, shortened: as §4
Streptococcus pyogenes = assay: Antibacterial activity against Streptococcus pyogenes ATCC 19615 after 20 hrs by CLSI based-broth microdilution method; format: functional; procedure, shortened: as §2
Streptococcus agalactiae = assay: Antibacterial activity against Streptococcus agalactiae ATCC 12386 after 20 hrs by CLSI based-broth microdilution method; format: functional; procedure, shortened: as §2

SMILES | MIC (Staphylococcus aureus [1]) [µg/mL] | MIC (Streptococcus pneumoniae) [µg/mL] | MIC (Staphylococcus aureus [2]) [µg/mL] | also measured
O=C(O)c1ccc(F)cc1Cc1ccc(Sc2ccc(Cl)c(Cl)c2)c([N+](=O)[O-])c1 | 8 (≈ 17.7 µM) | 4 (≈ 8.84 µM) | 8 (≈ 17.7 µM) | –
O=C(O)c1ccc(C(F)(F)F)cc1Cc1ccc(Sc2ccc(Cl)c(Cl)c2)c([N+](=O)[O-])c1 | – | 1 (≈ 1.99 µM) | – | –
CO[C@H]1/C=C/O[C@@]2(C)Oc3c(C)c(O)c4c(O)c(c(/C=N/N5CCN(C)CC5)c(O)c4c3C2=O)NC(=O)/C(C)=C\C=C\[C@H](C)[C@H](O)[C@@H](C)[C@@H](O)[C@@H](C)[C@H](OC(C)=O)[C@@H]1C | – | – | – | inhibition (Staphylococcus aureus [3]): inactive; inhibition (Staphylococcus aureus [4]): inactive; inhibition (Staphylococcus aureus [5]): Active
Nc1ccccc1Sc1ccc(C(=O)c2ccccc2C(=O)O)cc1[N+](=O)[O-] | – | 256 (≈ 649 µM) | – | –
O=C(O)c1cccc(Cc2ccc(Sc3ccc(Cl)c(Cl)c3)c([N+](=O)[O-])c2)c1 | > 256 | > 256 | > 256 | –
CN[C@H](CC(C)C)C(=O)N[C@H]1C(=O)N[C@@H](CC(N)=O)C(=O)N[C@H]2C(=O)N[C@H]3C(=O)N[C@H](C(=O)N[C@H](C(=O)O)c4cc(O)cc(O)c4-c4cc3ccc4O)[C@H](O)c3ccc(c(Cl)c3)Oc3cc2cc(c3O[C@@H]2O[C@H](CO)[C@@H](O)[C@H](O)[C@H]2O[C@H]2C[C@](C)(N)[C@H](O)[C@H](C)O2)Oc2ccc(cc2Cl)[C@H]1O [VANCOMYCIN] | – | – | – | MIC (Enterococcus faecalis): 1 µg/mL (≈ 0.69 µM); Activity (Clostridioides difficile [6]): inactive; Activity (Clostridioides difficile [7]): inactive; MIC (Clostridioides difficile [8]): 4 µg/mL (≈ 2.76 µM); MIC [9]: 0.5 µg/mL (≈ 0.345 µM); Activity (Clostridioides difficile [10]): inactive; MIC [11]: 0.25 µg/mL (≈ 0.173 µM); MIC (Clostridioides difficile [12]): 2 µg/mL (≈ 1.38 µM); Activity (Clostridioides difficile [13]): inactive; Activity (Clostridioides difficile [14]): inactive; MIC (Clostridioides difficile [15]): 2 µg/mL (≈ 1.38 µM); Activity (Clostridioides difficile [16]): inactive; MIC (Streptococcus pyogenes): 1 µg/mL (≈ 0.69 µM); MIC (Streptococcus agalactiae): 2 µg/mL (≈ 1.38 µM)
Cc1ccc(C(=O)O)c(Cc2ccc(Sc3ccc(Cl)c(Cl)c3)c([N+](=O)[O-])c2)c1 | 4 (≈ 8.92 µM) | 4 (≈ 8.92 µM) | 4 (≈ 8.92 µM) | –
O=C(O)c1ccccc1C(=O)c1ccc(Sc2ccc(Cl)c(Cl)c2)c([N+](=O)[O-])c1 | 16 (≈ 35.7 µM) | 8 (≈ 17.8 µM) | 16 (≈ 35.7 µM) | –
O=C(O)c1ccc(Cl)cc1C(=O)c1ccc(Sc2ccc(Cl)c(Cl)c2)c([N+](=O)[O-])c1 | 8 (≈ 16.6 µM) | 8 (≈ 16.6 µM) | 8 (≈ 16.6 µM) | –
O=C(O)c1cc(Cl)ccc1Cc1ccc(Sc2ccc(Cl)c(Cl)c2)c([N+](=O)[O-])c1 | 8 (≈ 17.1 µM) | 4 (≈ 8.53 µM) | 8 (≈ 17.1 µM) | –
O=C(O)c1ccc(F)cc1C(=O)c1ccc(Sc2ccc(Cl)c(Cl)c2)c([N+](=O)[O-])c1 | 8 (≈ 17.2 µM) | 8 (≈ 17.2 µM) | 16 (≈ 34.3 µM) | –
